NR2E3 ag-1 – NR2E3 (human) agonism | Q9Y5X4 | GST-NR2E3/biotin-RetCOR TR-FRET, 1536-well | inhibition of corepressor binding, % at 4.78 µM | hit rate 0.12% among 320,000;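 active = percent inhibition above the cutoff of mean plus 3 SD of all tested compounds, set per screening campaign, cut at about 20% in these data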;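 also: 0% = DMSO wells and 100% = biotin wells as full block of FRET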
Target sequence (Q9Y5X4 whole entry, looked up): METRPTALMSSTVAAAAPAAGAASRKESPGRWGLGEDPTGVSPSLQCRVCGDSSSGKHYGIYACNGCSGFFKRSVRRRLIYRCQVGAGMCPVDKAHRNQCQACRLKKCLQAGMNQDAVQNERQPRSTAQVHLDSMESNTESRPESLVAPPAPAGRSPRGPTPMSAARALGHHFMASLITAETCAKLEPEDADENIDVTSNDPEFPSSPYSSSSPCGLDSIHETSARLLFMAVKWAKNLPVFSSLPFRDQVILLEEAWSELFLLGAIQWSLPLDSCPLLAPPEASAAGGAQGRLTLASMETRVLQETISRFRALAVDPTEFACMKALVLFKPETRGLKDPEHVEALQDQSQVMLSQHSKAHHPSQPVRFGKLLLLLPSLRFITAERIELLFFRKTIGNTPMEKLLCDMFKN
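Format: 1536-well format; test system: GST-NR2E3 and biotin-RetCOR proteins; read-out basis: percent inhibition of TR-FRET ratio; timing: 5 h incubation at 4 °C; detection: time-resolved FRET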
PKA-R1A act – activates the PKA-R1A holoenzyme complex. P00514+P68181. PKA-R1A dissociation, Cy5-IP20 fluorescence polarization; scaled: DMSO 0%, 113 µM cGMP 100%. activation, % at 11.4 µM. hit rate 0.083% among 340,000. AID 504707;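 active = percent activation above the mean of all tested compounds plus 3 SD, cut at about 19% in these data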;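 also: higher means more PKAc released from R1A so a rise in polarization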
PG9 binder – PG9 antibody binding by small molecule; TR-FRET gp120-PG9 antibody binding; hit rate 0.43% among 360,000; inhibition, % at 6.7 µM; in the data active = inhibition above about 8.5%
PKA-R2B act – activates the human PKA-R2B holoenzyme complex | P22694+P31323 | PKA-R2B holoenzyme dissociation, Cy5-IP20 fluorescence polarization; R2B truncated from residue 108, S112A mutant; 0% DMSO only, 100% 113 µM cGMP | activation, % at 11.4 µM | hit rate 0.079% among 340,000;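 active = activation above a cutoff set at the mean over all compounds plus 3 SD, cut at about 18% in these data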;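 also: higher means more holoenzyme dissociation and a rise in polarization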
Rev-erbA mod – Rev-erb alpha (human) modulation. P20393. Rev-erbα–FITC-DNA binding, fluorescence polarization, 90 min. activity, % at 10 µM. hit rate 0.79% among 370,000. AID 1259318;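 active = activity above about 14%, limit read from the data; passing the limit was not always enough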;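 also: 0% = DMSO wells with 35 nM protein and 100% = DMSO wells with 750 nM protein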
NR2E3 ag-2 – activates human NR2E3 receptor | Q9Y5X4 | CHO-S Gal4-NCOR/VP16-NR2E3 two-hybrid, luciferase | inhibition of corepressor binding, % at 3.98 µM | hit rate 0.35% among 360,000 | AID 602229;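 active = inhibition above the mean of all tested compounds plus 3 SD, cut at about 70% in these data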;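 also: 0% = DMSO with NR2E3 transfected cells and 100% = cells lacking NR2E3 construct; higher means lower luciferase signal from less NR2E3 corepressor binding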
PG9 binder conf – PG9 antibody binding, confirmed. shares compounds with PG9 binder. TR-FRET PG9 antibody binding, biochemical. inhibition, % at 6.7 µM. hit rate 90% among 1,500. AID 651571; in the data active = inhibition above about 9%
PGV04 counter – binds control antibody PGV04 in PG9 binder counter-screen. TR-FRET PGV04 antibody-gp120 binding, biochemical. inhibition, % at 6.7 µM. shares compounds with PG9 binder. AID 651604. hit rate 95% among 1,500; in the data active = inhibition above about 9.5%
Active calls of the source: *; x = no result given. Sampled rows, rich in hits. Any-hit rate of the full collection: about 1.6%.

SMILES	NR2E3 ag-1	PKA-R1A act	PG9 binder	PKA-R2B act	Rev-erbA mod	NR2E3 ag-2	PG9 binder conf	PGV04 counter
COC1=C[C@H](C(=O)NCCNC(C)=O)[C@@]2(C)Cc3ccccc3[C@H]2CC1=O	x	x	x	x	-2	x	x	x
O=C1N(Cc2cccc(Cl)c2)C[C@@H]2C[C@@H](c3cccn3-c3cccnc3)N3CCC[C@@]123	-3	4	17*	13	-2	-28	10*	19*
COc1ccccc1C(=O)Nc1nnc(S(=O)(=O)N2CCCCC2)s1	2	2	36*	2	0	-53	35*	42*
Cc1nnc(NC(=O)c2ccc3ccccc3c2)s1	0	-15	0	-8	5	-23	x	x
COc1ccc2c(c1)CCCN2C(=O)C1CCCN(S(=O)(=O)c2ccc(Br)s2)C1 (configuration not stated)	x	x	x	x	-2	x	x	x
CCOc1cccc2cc(C(=O)NCc3ccc(OC)cc3)c(=N)oc12	1	-12	13*	1	-2	4	5	6
CCCCCNC(=O)C(c1ccncc1)n1c(=O)c(-c2ccco2)nc2ccccc21 (configuration not stated)	x	x	9.1*	x	-1	x	4	5
CC1(C)Oc2ccc3ccc(=O)oc3c2C(N2CCCCC2)C1O (configuration not stated)	-1	-4	11*	-1	-5	0	7	9.2*
COc1cc(NC(=O)c2ccc(Cl)cc2Cl)ccc1-c1cc2ccccc2oc1=O	2	-1	12*	-9	-4	-39	23*	33*
COc1ccc(CCNc2nc(=S)[nH]c3cc(OC)c(OC)cc23)cc1OC	3	7	0	7	0	-7	x	x
Cc1c(-c2ccccc2)[n+](=O)c(-c2ccc(Br)cc2)c(C)n1[O-]	-1	11	-1	-7	-5	0	x	x
CN[C@H]1C[C@H]2c3[nH]c4c(-c5cccc(C)c5)cccc4c3CCN2C[C@H]1[C@H](C)O	x	x	x	x	10	x	x	x
COc1ccc(-c2nc(-c3ccccc3)c(-c3cccs3)[nH]2)cc1OC	2	8	2	0	10	-1	x	x
CCOC(=O)C1CCN(C(=O)COC(=O)CNC(=O)c2sc3ccccc3c2Cl)CC1	6	-7	10*	10	8	4	12*	16*
Cn1c(/C=C/c2ccc(Cl)cc2)nc2ccccc2c1=O	2	8	32*	5	13	-109	4	7
COC(=O)c1ccc(C2/C(=C(\O)c3ccc(OC)c(C)c3)C(=O)C(=O)N2c2cc(C)on2)cc1 (configuration not stated)	9	-11	8.7*	-12	-6	23	14*	19*
O=C(Nc1nc2c(Br)cc(Br)cc2c(=O)s1)C1CCC1	-1	1	10*	-11	2	-19	18*	20*
CC(=O)Nc1ccc(NC(=O)COC(=O)C2(c3ccc(Cl)cc3)CCCC2)cc1	0	-10	2	-12	5	-25	x	x
COc1ccc(NC(=O)C2CCCN(S(=O)(=O)c3ccc4[nH]c(=O)ccc4c3)C2)cc1 (configuration not stated)	-1	15	9.6*	4	8	-11	18*	26*
COCCCN1C(=O)[C@H](CC(=O)NCc2cccc3ccccc23)[C@]2(C(=O)OC)CCCCC=C12	x	x	x	x	7	x	x	x
Nc1[nH]c(C(=O)c2ccc(Br)cc2)c(-c2ccc(Cl)cc2)c1C(=O)NCCc1c[nH]c2ccccc12	x	x	-2	x	0	x	x	x
COC(=O)c1cc2oc(C)cc2n1CC(=O)Nc1cc(C)cc(C)c1	4	-5	9.2*	-10	-1	-6	16*	26*
Cc1cc(Nc2ccccc2)nc(-c2ccccc2O)n1	0	2	-3	3	-3	-75	x	x
O=C(Nc1cccnc1)c1cc(-c2ccc3c(c2)OCO3)on1	-17	3	12*	8	3	11	10*	22*
COc1ccc(Cc2nnc(SCC(=O)c3ccc4c(c3)NC(=O)CO4)o2)cc1	-6	-6	9.3*	-3	10	11	13*	30*
SMILES	NR2E3 ag-1	PKA-R1A act	PG9 binder	PKA-R2B act	Rev-erbA mod	NR2E3 ag-2	PG9 binder conf	PGV04 counter
CCOC(=O)c1c(C)nc2sc3c(=O)n(-c4ccc(C(C)=O)cc4)nnc3c2c1-c1ccc(OC)cc1	1	13	1	-2	-5	-31	x	x
Cc1nc(N2CCN(c3ccccn3)CC2)c2c(C)c(C(=O)Nc3ccc(F)cc3F)sc2n1	3	-5	-1	-6	4	-11	x	x
Cc1ccc(Cn2cc(CN3[C@@H](Cc4ccccc4)COc4cc(Br)ccc4S3(=O)=O)nn2)cc1	x	x	x	x	8	x	x	x
Cc1cc(C)nc(NS(=O)(=O)c2ccc(NC(=O)CSc3nc(-c4ccccc4)c(C#N)c(=O)[nH]3)cc2)n1	8	3	36*	13	4	-2	44*	58*
Fc1ccc(C2=Nn3c(nnc3C3CCCCC3)SC2)cc1	x	x	x	x	2	x	x	x
COc1ccc(NC(=O)c2c(C(F)(F)F)nn(C)c2Cl)cc1	3	x	0	x	-1	7	x	x
COc1ccc(OCC(=O)Nc2cc(S(=O)(=O)N3CCCC3)ccc2OCC(F)(F)F)cc1	x	1	9.3*	-11	1	-7	21*	28*
COc1ccc2nc(-c3ccccc3)[nH]c(=O)c2c1	x	8	54*	-6	13	-46	68*	77*
COc1cccc(N=Cc2c(O)n(-c3cccc(C)n3)c(=O)c3ccccc23)c1	2	3	-1	2	-3	-9	x	x
CC(C)C[C@H]1COc2cc(Br)ccc2S(=O)(=O)N1Cc1cn(Cc2ccc(F)cc2)nn1	x	x	x	x	4	x	x	x
O=C(Nc1ccc2ccccc2c1)c1ccc(Cl)cc1	4	-2	10*	5	3	-161	13*	18*
CC[C@@H]1C=C(C(=O)O)[C@H](c2ccc(Cl)c(Cl)c2)N1S(=O)(=O)c1ccc(C)cc1	x	6	0	-1	-3	-13	x	x
CCSc1nnc(NC(=O)CCCOc2ccc(C)cc2)s1	19	-12	21*	-10	16	32	13*	49*
CCCc1nnc(NC(=S)Nc2ccccc2)s1	10	1	11*	2	13	-30	10*	13*
CCCCNC(=O)C[C@H]1C[C@@]2(C(=O)OC)C(=C[C@H](C(C)C)O[C@@H]2C2CC2)N(Cc2cccc3ccccc23)C1=O	x	x	x	x	2	x	x	x

Assay outcomes: PubChem BioAssay, several laboratories
